The record followed here is ChEMBL document CHEMBL3853346, “Synthesis of arylated coumarins by Suzuki-Miyaura cross-coupling. Reactions and anti-HIV activity” (Bioorg Med Chem, 2016).

The subject of data set [1] is Human immunodeficiency virus 1. Kind of data set: Antiviral activity against HIV-1 3B infected in human MT-4 cells assessed as protection against virus induced cytopathic effect after 5 days by MTT assay. The following applies: Human immunodeficiency virus 1, 3B, MT4, 120 h. It is filed as functional, cell-based. The method, boiled down:
(§1)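 MT-4 cells, exponentially growing, resuspended at 6 x 10⁵ cells/mL and infected with HIV-1 IIIB or HIV-2 ROD at 100-300 CCID50. Test compounds added as serial 5-fold dilutions in triplicate wells at the start. Untreated infected and mock-infected controls included. Viability read by MTT spectrophotometrically 5 days post-infection. EC50 is the concentration giving 50% protection from virus-induced cytopathic effect.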
(Cytopathic effects are the visible damage that an infection or toxin causes in cultured cells.)

Data set [2] in a line: Selectivity index, ratio of CC50 for human MT-4 cells to IC50 for HIV-1 3B infected in human MT-4 cells. It is filed as functional, MT4. The method, boiled down:
(§2)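 Selectivity index is CC50 in mock-infected MT-4 cells divided by IC50 against HIV-1 IIIB or HIV-2 ROD. Both values come from parallel 5-day MTT assays in the same plates.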

Data set [3] can be described thus: Antiviral activity against HIV-2 ROD infected in human MT-4 cells assessed as protection against virus induced cytopathic effect after 5 days by MTT assay. Conditions: Human immunodeficiency virus 2, MT4, 120 h. Format: functional, cell-based, Human immunodeficiency virus type 2 (ISOLATE ROD). An outline of the steps:
as §1

Data set [4] can be described thus: Cytotoxicity against human MT4 cells assessed as reduction in cell viability after 5 days by MTT assay. It is filed as toxicity, cell-based. The method, boiled down: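 Mock-infected MT-4 cells (6 x 10⁵ cells/mL) were run in parallel with the infected series. Serial 5-fold compound dilutions were tested in triplicate wells, with culture medium in place of virus. Viability was measured by MTT at day 5. CC50 is the concentration that reduces viability of mock-infected cells by 50%.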
Background: Tetrazolium dyes change colour on reduction, which living cells bring about.

A short description of data set [5]: Selectivity index, ratio of CC50 for human MT-4 cells to IC50 for HIV-2 ROD infected in human MT-4 cells. Format: functional, MT4. The method, boiled down: as §2

Values after ≈ are worked out from the molar mass of the structure shown.

Regarding `Cc1cc(=O)oc2cc(-c3ccc(Cl)cc3)c(OS(=O)(=O)C(F)(F)F)cc12`, the results for the IC50 in data set [1] and in data set [3] were above 30.6 µg/mL and above 35.6 µg/mL, respectively. The “Ratio CC50/IC50” value in data set [2] and in data set [5] was below 1 each time. The CC50 (as a rule, the concentration that lowers cell viability or growth by half) at 120 h in data set [4] is 35.6 µg/mL (≈ 85.1 µM).
`COc1ccc(-c2cc3oc(=O)cc(C)c3cc2-c2cccc(C)c2)cc1`: the IC50 in data set [1] and in data set [3] was above 7.4 µg/mL throughout. The “Ratio CC50/IC50” value in data set [2] and in data set [5] was below 1 throughout. Moreover, the CC50 at 120 h in data set [4] amounted to 7.4 µg/mL (≈ 20.8 µM).
With `Cc1cc(=O)oc2cc(-c3ccc(F)cc3)c(OS(=O)(=O)C(F)(F)F)cc12`, the IC50 in data set [1] and in data set [3] was above 10.6 µg/mL each time. The “Ratio CC50/IC50” value in data set [2] and in data set [5] was below 1 throughout. Besides, the CC50 at 120 h in data set [4] is 10.6 µg/mL (≈ 26.4 µM).
For `Cc1cc(=O)oc2cc(OS(=O)(=O)C(F)(F)F)c(OS(=O)(=O)C(F)(F)F)cc12`, the half-inhibitory concentration (IC50) in data set [1] and in data set [3] was above 43.5 µg/mL throughout. Besides, the “Ratio CC50/IC50” value in data set [2] and in data set [5] was below 1 each time. The CC50 at 120 h in data set [4] came out at 43.5 µg/mL (≈ 95.3 µM).
For the compound `Cc1cc(=O)oc2cc(-c3ccccc3)c(-c3ccccc3)cc12`, the IC50 in data set [1] and in data set [3] was above 13.8 µg/mL in each case. In addition, the “Ratio CC50/IC50” value in data set [2] and in data set [5] was below 1 in each case. Further, the CC50 at 120 h in data set [4] is 13.8 µg/mL (≈ 44.1 µM).
As to `Cc1cc(C)cc(-c2cc3oc(=O)cc(C)c3cc2OS(=O)(=O)C(F)(F)F)c1`, the 50% inhibitory concentration (IC50) in data set [1] and in data set [3] was above 33.1 µg/mL in each case. The “Ratio CC50/IC50” value in data set [2] and in data set [5] was below 1 throughout. The CC50 at 120 h in data set [4] amounted to 33.1 µg/mL (≈ 80.3 µM).
As for `Cc1cc(C)cc(-c2cc3oc(=O)cc(C)c3cc2-c2cc(C)cc(C)c2)c1`, the values for the IC50 in data set [1] and in data set [3] were 4.57 µg/mL (≈ 12.4 µM) and above 14.4 µg/mL, respectively. The “Ratio CC50/IC50” value is on record as 3 in data set [2] and below 1 in data set [5]. The cytotoxic concentration (CC50) at 120 h in data set [4] amounted to 14.4 µg/mL (≈ 39.1 µM).
With `Cc1ccnc2c1NC(=O)c1cccnc1N2C1CC1` [NEVIRAPINE], the “Ratio CC50/IC50” value in data set [2] is recorded as above 80; in data set [5], below 1. Moreover, the 50% inhibitory concentration (IC50) (as a rule, the concentration that inhibits the measured activity by half) in data set [3] was above 4 µg/mL. Moreover, the CC50 at 120 h in data set [4] was above 4 µg/mL.
In the case of `Cc1cn([C@H]2C[C@H](N=[N+]=[N-])[C@@H](CO)O2)c(=O)[nH]c1=O` [ZIDOVUDINE], the results for the “Ratio CC50/IC50” value in data set [2] and in data set [5] were above 11363 and above 26596, respectively. In addition, the IC50 in data set [3] was found to be 0.00094 µg/mL (≈ 0.00352 µM). The 50% cytotoxic concentration (CC50) at 120 h in data set [4] was above 25 µg/mL.
With `Cc1cccc(-c2cc3oc(=O)cc(C)c3cc2OS(=O)(=O)C(F)(F)F)c1`, the IC50 in data set [1] was 13.2 µg/mL (≈ 33.1 µM); in data set [3], above 61.3 µg/mL. Moreover, the “Ratio CC50/IC50” value in data set [2] is reported as 5; in data set [5], below 1. Moreover, the half-maximal cytotoxic concentration (CC50) at 120 h in data set [4] came to 61.3 µg/mL (≈ 154 µM).
Consider `Cc1cc(=O)oc2cc(-c3ccc(Cl)cc3)c(-c3ccc(Cl)cc3)cc12`, for which the IC50 in data set [1] and in data set [3] was above 16 µg/mL in each case. Besides, the “Ratio CC50/IC50” value in data set [2] and in data set [5] was below 1 each time. Moreover, the cytotoxic concentration (CC50) at 120 h in data set [4] was 16 µg/mL (≈ 41.9 µM).
Regarding `Cc1cc(=O)oc2cc(-c3ccc(C(F)(F)F)cc3)c(OS(=O)(=O)C(F)(F)F)cc12`, the IC50 in data set [1] and in data set [3] was above 80.3 µg/mL in each case. In addition, the “Ratio CC50/IC50” value in data set [2] and in data set [5] was below 1 in each case. In data set [4], the CC50 at 120 h worked out at 80.3 µg/mL (≈ 178 µM).
For `COc1cccc(-c2cc3oc(=O)cc(C)c3cc2OS(=O)(=O)C(F)(F)F)c1`, the 50% inhibitory concentration (IC50) in data set [1] and in data set [3] was above 18.9 µg/mL throughout. For the same compound, the “Ratio CC50/IC50” value in data set [2] and in data set [5] was below 1 in each case. Moreover, in data set [4], the half-maximal cytotoxic concentration (CC50) at 120 h was 18.9 µg/mL (≈ 45.5 µM).
As for `COc1ccc(-c2cc3oc(=O)cc(C)c3cc2-c2cc(C)cc(C)c2)cc1`, the half-inhibitory concentration (IC50) in data set [1] and in data set [3] was above 2.08 µg/mL in each case. For the same compound, the “Ratio CC50/IC50” value in data set [2] and in data set [5] was below 1 in each case. Further, the CC50 at 120 h in data set [4] came out at 2.08 µg/mL (≈ 5.61 µM).
As to `COc1ccc(-c2cc3oc(=O)cc(C)c3cc2-c2ccc(Cl)cc2)cc1`, the IC50 in data set [1] and in data set [3] was above 2.06 µg/mL throughout. For the same compound, the “Ratio CC50/IC50” value in data set [2] and in data set [5] was below 1 each time. Besides, the CC50 at 120 h in data set [4] is 2.06 µg/mL (≈ 5.47 µM).
In the case of `COc1ccc(-c2cc3oc(=O)cc(C)c3cc2OS(=O)(=O)C(F)(F)F)cc1`, the IC50 in data set [1] and in data set [3] was above 10.6 µg/mL each time. The “Ratio CC50/IC50” value in data set [2] and in data set [5] was below 1 throughout. Further, the 50% cytotoxic concentration (CC50) at 120 h in data set [4] was at least 10.6 µg/mL.
On to `Cc1cc(=O)oc2cc(-c3ccc(C(C)(C)C)cc3)c(OS(=O)(=O)C(F)(F)F)cc12`, for which the half-maximal inhibitory concentration (IC50) in data set [1] and in data set [3] was above 10.3 µg/mL throughout. Moreover, the “Ratio CC50/IC50” value in data set [2] and in data set [5] was below 1 in each case. Also, in data set [4], the CC50 at 120 h came to 10.3 µg/mL (≈ 23.3 µM).
Regarding `CCOc1ccc(-c2cc3oc(=O)cc(C)c3cc2-c2ccc(OCC)cc2)cc1`, the IC50 in data set [1] and in data set [3] was above 37.3 µg/mL each time. The “Ratio CC50/IC50” value in data set [2] and in data set [5] was below 1 each time. Moreover, the CC50 at 120 h in data set [4] amounted to 37.3 µg/mL (≈ 93.2 µM).
As to `Cc1cc(=O)oc2cc(-c3ccccc3)c(OS(=O)(=O)C(F)(F)F)cc12`, the IC50 in data set [1] and in data set [3] was above 12.5 µg/mL in each case. Besides, the “Ratio CC50/IC50” value in data set [2] and in data set [5] was below 1 each time. For the same compound, the cytotoxic concentration (CC50) at 120 h in data set [4] was found to be 12.6 µg/mL (≈ 32.7 µM).
For the compound `COc1ccc(-c2cc3oc(=O)cc(C)c3cc2-c2ccc(OC)cc2)cc1`, the IC50 in data set [1] and in data set [3] was above 11 µg/mL throughout. In addition, the “Ratio CC50/IC50” value in data set [2] and in data set [5] was below 1 in each case. Moreover, the CC50 at 120 h in data set [4] came to 11 µg/mL (≈ 29.5 µM).
As for `COc1ccc(-c2cc3oc(=O)cc(C)c3cc2-c2ccc(F)cc2)cc1`, the half-inhibitory concentration (IC50) in data set [1] and in data set [3] was above 10.9 µg/mL in each case. Also, the “Ratio CC50/IC50” value in data set [2] and in data set [5] was below 1 each time. Also, the half-maximal cytotoxic concentration (CC50) at 120 h in data set [4] stood at 10.9 µg/mL (≈ 30.3 µM).
Turning to `Cc1ccc(-c2cc3oc(=O)cc(C)c3cc2OS(=O)(=O)C(F)(F)F)cc1`, the concentration for half-maximal inhibition (IC50) in data set [1] and in data set [3] was above 11 µg/mL throughout. Further, the “Ratio CC50/IC50” value in data set [2] and in data set [5] was below 1 each time. In addition, the CC50 at 120 h in data set [4] worked out at 11 µg/mL (≈ 27.6 µM).
In the case of `CCOc1ccc(-c2cc3oc(=O)cc(C)c3cc2OS(=O)(=O)C(F)(F)F)cc1`, the IC50 in data set [1] and in data set [3] was above 27.2 µg/mL throughout. Also, the Ratio CC50/IC50 in data set [2] and in data set [5] was below 1 throughout. Besides, in data set [4], the CC50 at 120 h was at least 27.2 µg/mL.
Take `COc1ccc(-c2cc3oc(=O)cc(C)c3cc2OS(=O)(=O)C(F)(F)F)c(OC)c1OC`: the half-maximal inhibitory concentration (IC50) in data set [1] and in data set [3] was above 2.13 µg/mL throughout. Besides, the “Ratio CC50/IC50” value in data set [2] and in data set [5] was below 1 in each case. Also, the CC50 at 120 h in data set [4] came to 2.13 µg/mL (≈ 4.49 µM).
